Measured values reported in ChEMBL document CHEMBL4732158, “Bicyclic Ligand-Biased Agonists of S1P: Exploring Side Chain Modifications to Modulate the PK, PD, and Safety Profiles” (J Med Chem, 2021).
Calls of active or inactive are those of the source. The calls are words filed in the database; no cut-off is given here.

Key:
[1] = AUC ratio in orally dosed Beagle dog blood assessed as phosphate metabolite to parent compound; assay type: ADME, organism-based, Canis lupus familiaris; conditions: in vivo, po
Procedure, shortened: (§1)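 Phosphate-to-parent ratio computed as blood AUC ratio after oral dosing in rats, dogs and monkeys.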

[2] = Drug concentration in Lewis rat blood assessed as concentration of parent compound at 2 mg/kg, po measured at 24 hrs by LC-MS/MS analysis; assay type: ADME, organism-based; conditions: in vivo, read-out: Ct
Procedure, shortened: (§2)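 Lewis rats (n = 2−4) dosed orally at 0.5, 1, 2 or 5 mg/kg; blood parent and phosphate metabolite concentrations and lymphocyte counts taken 4 and 24 h post-dose; phosphate-to-parent ratio from 24 h levels; significance versus vehicle by ANOVA with Dunnett's test.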

Rattus norvegicus [3] = assay: Reduction in circulating lymphocytes count in Lewis rat at 2 mg/kg, po measured at 4 hrs by hematology analyzer based analysis; assay type: functional; set-up: scale not given: the % may be the effect or the level left
Procedure, shortened: (§3)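 Lewis rats (n = 2−4) dosed orally; whole-blood lymphocyte counts taken 4 h and 24 h after dosing and reduction expressed versus vehicle-treated rats. Significance by ANOVA with Dunnett's test (p < 0.05 vs vehicle). Blood levels of parent and phosphate metabolite measured at the same time points in this PK/PD screen.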

[4] = Volume of distribution at steady state in Sprague- Dawley rat at 2 mg/kg, iv; assay type: ADME, organism-based; conditions: in vivo, read-out: Vdss
Procedure, shortened: (§4)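 Single IV and oral dosing in male animals, n = 3. Rats were Sprague-Dawley. Vehicle: 18.4% hydroxypropyl-β-cyclodextrin in 13.8 mM citric acid. Blood concentrations followed over time; terminal T1/2 and steady-state volume of distribution taken from the IV dose.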

[5] = Clearance in Sprague- Dawley rat at 2 mg/kg, iv; assay type: ADME, organism-based; conditions: in vivo
[6] = Terminal half life in cynomolgus monkey at 1 mg/kg, po or 1 mg/kg, iv; assay type: ADME, organism-based, Macaca fascicularis; conditions: in vivo, read-out: beta t1/2 (converted); procedure, shortened: as §4
[7] = Terminal half life in Sprague- Dawley rat at 2 mg/kg, iv; assay type: ADME, organism-based; conditions: in vivo, read-out: beta t1/2 (converted); procedure, shortened: as §4
[8] = AUC ratio in orally dosed Sprague-Dawley rat blood assessed as phosphate metabolite to parent compound; assay type: ADME, organism-based; conditions: in vivo, po; procedure, shortened: as §1
[9] = Drug concentration in Lewis rat blood assessed as concentration of parent compound at 2 mg/kg, po measured at 4 hrs by LC-MS/MS analysis; assay type: ADME, organism-based; conditions: Lewis, blood, read-out: Ct; procedure, shortened: as §2
[10] = Reduction in circulating lymphocytes count in Lewis rat at 2 mg/kg, po measured at 24 hrs by hematology analyzer based analysis; assay type: Functional, organism-based; set-up: scale not given: the % may be the effect or the level left; conditions: in vivo; procedure, shortened: as §3
[11] = Terminal half life in dog at 1 mg/kg, po; assay type: ADME, organism-based, Canis lupus familiaris; conditions: in vivo, read-out: beta t1/2 (converted)
[12] = Volume of distribution at steady state in cynomolgus monkey at 1 mg/kg, po or 1 mg/kg, iv; assay type: ADME, organism-based, Macaca fascicularis; conditions: in vivo, read-out: Vdss; procedure, shortened: as §4
[13] = Half life in Lewis rat at 2 mg/kg, po measured at 4 to 72 hrs; assay type: ADME, organism-based; conditions: Lewis, in vivo, time 4-72 hrs
Procedure, shortened: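 Half-life estimated from oral-dosing blood PK profiles in Lewis rats sampled at four time points: 4, 24, 48 and 72 h.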

Rattus norvegicus [14] = assay: Antiinflammatory activity in complete freund's adjuvant-induced Lewis rat model of arthritis assessed as reduction in paw swelling at 0.3 mg/kg, po administered via gavage once daily and measured at day 13 to 20 by plethysmometric method relative to control; assay type: functional; set-up: scale not given: the % may be the effect or the level left; conditions: time 13-20 day
Rattus norvegicus [15] = assay: Antiinflammatory activity in complete freund's adjuvant-induced Lewis rat model of arthritis assessed as effective dose administered via oral gavage once daily by plethysmometric method; assay type: functional
[16] = Cardiotoxicity in human iPSC derived cardiomyocytes assessed as change in heart rate at 1 nM measured over 2 hrs by multi-electrode array relative to control; assay type: toxicity, cell-based; conditions: stem cell-derived cardiomyocyte, 0.001 µM
Procedure, shortened: (§5)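 Phosphate metabolite of each compound prepared and tested on cultured human induced pluripotent stem cell-derived cardiomyocytes at 1 and 10 nM; beat rate change averaged over three or more replicates per concentration unless noted (some n = 2).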

[17] = Clearance in cynomolgus monkey at 1 mg/kg, iv; assay type: ADME, organism-based, Macaca fascicularis; conditions: in vivo
[18] = Oral bioavailability in cynomolgus monkey at 1 mg/kg; assay type: ADME, organism-based, Macaca fascicularis; conditions: in vivo
[19] = Ratio of drug metabolism in Lewis rat blood assessed as phosphate ester metabolite to parent drug at 2 mg/kg, po measured at 24 hrs by LC-MS/MS analysis; assay type: ADME, organism-based; conditions: in vivo; procedure, shortened: as §2
[20] = AUC ratio in orally dosed cynomolgus monkey blood assessed as phosphate metabolite to parent compound; assay type: ADME, organism-based, Macaca fascicularis; conditions: in vivo, po; procedure, shortened: as §1
[21] = Pulmonary toxicity in Lewis rat assessed as fold elevation of BAL protein content at 2 mg/kg, po by chemistry analyzer based analysis relative to control; assay type: organism-based; conditions: in vivo
Procedure, shortened: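 Lewis rats dosed orally; bronchoalveolar lavage protein measured at study end, expressed as fold over vehicle control.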

[22] = Cardiotoxicity in human iPSC derived cardiomyocytes assessed as change in heart rate at 10 nM measured over 2 hrs by multi-electrode array relative to control; assay type: toxicity, cell-based; conditions: stem cell-derived cardiomyocyte, 0.01 µM; procedure, shortened: as §5
[23] = biological target: T1, Sphingosine 1-phosphate receptor 4 (Homo sapiens, UniProt O95977); assay: Agonist activity at recombinant human S1P4 expressed in CHO cell membranes assessed as stimulation of [35S]-GTPgammaS binding measured after 45 mins by liquid scintillation counting method; assay type: functional, Membrane
T1 sequence (O95977 whole entry): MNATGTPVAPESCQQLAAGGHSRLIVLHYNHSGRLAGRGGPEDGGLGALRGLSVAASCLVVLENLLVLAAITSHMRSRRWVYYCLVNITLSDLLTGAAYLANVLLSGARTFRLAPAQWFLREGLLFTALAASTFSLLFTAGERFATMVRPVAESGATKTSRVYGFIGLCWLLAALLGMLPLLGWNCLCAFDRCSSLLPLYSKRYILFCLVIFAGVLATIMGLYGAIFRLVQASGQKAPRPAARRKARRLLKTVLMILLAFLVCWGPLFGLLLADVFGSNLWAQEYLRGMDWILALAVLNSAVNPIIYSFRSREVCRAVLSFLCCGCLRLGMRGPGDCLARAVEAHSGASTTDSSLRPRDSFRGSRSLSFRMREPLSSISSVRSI

[24] = Antimigratory activity against human T cells assessed as inhibition of S1P-induced T cell migration preincubated for 10 mins followed by addition of S1P measured after 120 mins by calcein-AM dye based fluorescence analysis; assay type: functional
[25] = Oral bioavailability in Sprague- Dawley rat at 1 mg/kg; assay type: ADME, organism-based; conditions: in vivo
Rattus norvegicus [26] = assay: Antiinflammatory activity in complete freund's adjuvant-induced Lewis rat model of arthritis assessed as reduction in paw swelling at 0.5 mg/kg, po administered via gavage once daily and measured at day 18 to 22 by plethysmometric method relative to control; assay type: functional; set-up: scale not given: the % may be the effect or the level left; conditions: time 18-22 day
Rattus norvegicus [27] = assay: Antiinflammatory activity in complete freund's adjuvant-induced Lewis rat model of arthritis assessed as reduction in paw edema at 0.5 mg/kg, po administered via gavage once daily and measured at day 18 to 22 by plethysmometric method; assay type: functional, organism-based; conditions: time 18-22 day
Rattus norvegicus [28] = assay: Antiinflammatory activity in complete freund's adjuvant-induced Lewis rat model of arthritis assessed as reduction in paw edema administered via oral gavage once daily by plethysmometric method; assay type: functional, organism-based
[29] = Terminal half life in Sprague- Dawley rat at 1 mg/kg, po or 1 mg/kg, iv; assay type: ADME, organism-based; conditions: in vivo, read-out: beta t1/2 (converted); procedure, shortened: as §4
[30] = Clearance in Sprague- Dawley rat at 1 mg/kg, iv; assay type: ADME, organism-based; conditions: in vivo
[31] = Volume of distribution at steady state in Sprague- Dawley rat at 1 mg/kg, po or 1 mg/kg, iv; assay type: ADME, organism-based; conditions: in vivo, read-out: Vdss; procedure, shortened: as §4
Rattus norvegicus [32] = assay: Antiinflammatory activity in complete freund's adjuvant-induced Lewis rat model of arthritis assessed as increase in paw volume at 2.5 mg/kg, po administered via gavage once daily by plethysmometric method; assay type: functional, organism-based

Row | SMILES | concentration [2] [nM] | Activity (Rattus norvegicus [3]) [%] | half-life [6] [min] | Ratio AUC [8] | concentration at 4 h [9] [nM] | Activity [10] [%] | Vd [12] [L/kg] | half-life [13] [min] | ED50 (Rattus norvegicus [15]) [mg/kg] | Activity [16] [%] | clearance [17] [mL/min/kg] | bioavailability [18] [%] | Ratio [19] | Ratio AUC [20] | fold change (FC) [21] | Activity [22] [%] | also measured
1 | COCCCCCC1CCc2cc([C@H]3CC[C@](N)(CO)C3)ccc2C1 (single isomer, unassigned; 24) | 98 | 67 | 1020 | 0.3 | 188 | 82 | 9.9 | 1080 | 0.3 | -7 | 9.7 | 69 | 2.6 | < 0.1 | 1.5 | -23 | Ratio AUC [1]: 0.31; Vd [4]: 13 L/kg; clearance [5]: 10 mL/min/kg; half-life [7]: 1140 min; half-life [11]: 3.38 days; Activity (Rattus norvegicus [14]): 50%
2 | CCCCCCCCc1ccc(CCC(N)(CO)COP(=O)(O)O)cc1 (stereo not drawn) |  |  |  |  |  |  |  |  |  |  |  |  |  |  |  |  | EC50 [23]: 1.6 nM; IC50 [24]: 1.2 nM
3 | CCOCCCC1CCc2cc([C@H]3CC[C@](N)(CO)C3)ccc2C1 (single isomer, unassigned) | 110 | 78 | 1260 | 0.9 | 172 | 83 | 8.4 | 1560 | 0.3 | -14 | 7.4 | 76 | 1.8 | 0.73 | 1.2 | -29 | bioavailability [25]: 45%; Activity (Rattus norvegicus [26]): 75%; Activity (Rattus norvegicus [27]): inactive; Activity (Rattus norvegicus [28]): Dose-dependent effect; half-life [29]: 1740 min; clearance [30]: 6 mL/min/kg; Vd [31]: 12 L/kg; Activity (Rattus norvegicus [32]): inactive
